The source of these data is PMC3063522 (Journal of agricultural and food chemistry, 2011).

The nature of data set [1]: Cytotoxicity. Type of data set: cell-based. As to conditions: human, SK-MEL malignant melanoma cells. Put shortly:
(§1)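 Anti-proliferative assay run alongside four human tumour lines (SK-MEL, KB, BT-549, SK-OV-3) and two noncancerous kidney lines (Vero, LLC-PK11). Doxorubicin served as the positive control.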

Data set [2] in a line: Cytotoxicity. Type of data set: cell-based. To be noted: human, KB oral epidermal carcinoma cells. Put shortly: as §1
Data set [3] can be described thus: Cytotoxicity. Type of data set: cell-based. To be noted: human, BT-549 breast ductal carcinoma cells. A digest of the protocol: as §1
The nature of data set [4]: Cytotoxicity. To be noted: human, SK-OV-3 ovary carcinoma cells. It is filed as cell-based. Put shortly:
as §1

A short description of data set [5]: Cytotoxicity. To be noted: African green monkey, Vero kidney fibroblasts. It is filed as cell-based. A digest of the protocol:
as §1

Data set [6] in a line: Cytotoxicity. Type of data set: cell-based. To be noted: pig, LLC-PK11 kidney epithelial cells. Put shortly:
as §1

The nature of data set [7]: Cytotoxicity towards HL-60 cells in the antioxidant assay. Type of data set: cell-based. As to conditions: human, HL-60 promyelocytic leukemia cells.
Data set [8] can be described thus: Cytotoxicity to RAW 264.7 cells in the iNOS assay. It is filed as cell-based, mouse. As to conditions: mouse, RAW 264.7 macrophages.
The test system of data set [9] is Phomopsis obscurans. Briefly: Antifungal broth dilution microbioassay, Phomopsis obscurans. It is filed as cell-based. A digest of the protocol:
(§2)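 Broth microdilution adapted from the NCCLS M27-A yeast method for conidia-forming filamentous plant-pathogenic fungi. The commercial fungicide captan served as the internal standard in every assay. Means were compared by SAS analysis of variance with Fisher's protected LSD. For P. viticola and P. obscurans, activity was read at 120 and 144 h of incubation.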

Data set [10] has as its system Phomopsis viticola. Nature of the data set: Antifungal broth dilution microbioassay, Phomopsis viticola. It is filed as cell-based. A digest of the protocol:
as §2

For data set [11], the system named is adult A. aegypti female mosquitoes. Nature of the data set: Adult mosquito topical toxicity assay. Type of data set: in vivo. As to conditions: for Adult mosquito mortality rate ± SD: topical, 3.12 μg per insect, acetone/DMSO control gave 5.8±1.8%.
The test system of data set [12] is Botrytis cinerea. Nature of the data set: Antifungal broth dilution microbioassay, Botrytis cinerea. Type of data set: cell-based. A digest of the protocol: as §2
The test system of data set [13] is mosquito larvae. Nature of the data set: Mosquito larvae toxicity bioassay. Type of data set: in vivo. To be noted: Figure 4. A digest of the protocol: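 Larval toxicity bioassay, run in triplicate. Controls were untreated, DMSO-acetone carrier, and permethrin as the positive control.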
[14] abbreviates: 120 and 144 h (from 120 to 144 h).
The mark [15] stands for this setting: at the highest concentrations, Figure 2D.

Converted amounts (≈) assume the structure as drawn. “Also recorded” adds a separate entry of the source.

As usually defined, the IC50 is the concentration that gives 50% inhibition. A low value points to higher potency.

For `CC(C)/C=C/c1c(O)cc(/C=C/C2=CC(=O)OC2CC(=O)O)cc1O` (stereo not drawn) [Compound 4, SB-1], the IC50 in data set [1], in [2], in data set [3], in [4], in data set [5] and in data set [6] was above 25 µg/mL throughout. Also, the IC50 in data set [7] and in data set [8] was above 25 µg/mL each time. The “Antifungal activity against P. obscurans” value in data set [9] (setting [14]) is recorded as “did not exhibit any activity”.

As for `CC(C)/C=C/c1c(O)cc(/C=C/c2ccccc2)cc1O` [Compound 6, arahypin-1], the half-maximal inhibitory concentration (IC50) in [1], in data set [2], in data set [3], in data set [4], in [5] and in [6] was above 25 µg/mL in each case. In addition, the IC50 in [7] was above 31.3 µg/mL; in data set [8], above 25 µg/mL. Further, the “Antifungal activity against P. viticola” value in [10] (144 h of incubation) is “more fungicidal”. Further, the “Antifungal activity against P. obscurans” value in [9] (setting [14]) is reported as “highest levels of inhibition”; in data set [9] (144 h of incubation) it was “more fungicidal”.

`CC(C)(O)C(O)Cc1c(O)cc(/C=C/c2ccc(O)cc2)cc1O` (stereo not drawn) [Compound 8, arahypin-3]: the IC50 in data set [1], in data set [2], in [3], in data set [4], in data set [5] and in data set [6] was above 25 µg/mL in each case. The IC50 in data set [7] and in data set [8] was above 25 µg/mL throughout. Further, the “Adult mosquito mortality rate ± SD” value in data set [11] is “marginally active”.

On to `CC(C)(O)C(O)Cc1c(O)cc(/C=C/c2ccccc2)cc1O` (stereo not drawn) [Compound 9, arahypin-4], for which the IC50 in data set [1], in data set [2], in data set [3], in data set [4], in [5] and in data set [6] was above 25 µg/mL in each case. Further, the IC50 in data set [7] is above 31.3 µg/mL; in data set [8], above 25 µg/mL. Besides, in data set [11], the “Adult mosquito mortality rate ± SD” value came to 10±0.0%.

Consider `Oc1cc(O)cc(/C=C/c2ccccc2)c1` [Compound 11, pinosylvin], for which the half-inhibitory concentration (IC50) was 12.5 µg/mL (≈ 58.9 µM) in data set [1]; 13.8 µg/mL (≈ 65 µM) in data set [2]; 13 µg/mL (≈ 61.2 µM) in data set [3]; 17 µg/mL (≈ 80.1 µM) in [4]; 13 µg/mL (≈ 61.2 µM) in data set [5]; 10.5 µg/mL (≈ 49.5 µM) in data set [6]. Further, the IC50 in [7] turned out to be 18 µg/mL (≈ 84.8 µM); in data set [8], 10.5 µg/mL (≈ 49.5 µM). Besides, the “Antifungal activity against P. viticola” value in data set [10] (setting [15]) is “essentially inactive”. For the same compound, the “Growth inhibition of B. cinerea” value is on record as “minimal activity” in [12] (48 h) and “no activity” in data set [12] (72 h). In addition, the “Toxicity to mosquito larvae” value in [13] is “significantly lower toxicity”.

In the case of `Oc1ccc(/C=C/c2ccccc2)cc1O` [Compound 12], the half-inhibitory concentration (IC50) in [1], in data set [2], in [3], in [4], in [5] and in [6] was above 25 µg/mL each time. Moreover, the concentration for half-maximal inhibition (IC50) in data set [7] and in data set [8] was above 25 µg/mL each time. Further, the “Antifungal activity against P. viticola” value in data set [10] (setting [15]) was “essentially inactive”. In addition, the “Growth inhibition of B. cinerea” value in data set [12] (48 h) was “minimal activity”; in data set [12] (72 h), “no activity”.

Regarding `COc1cccc(/C=C/c2ccc(O)cc2)c1` [Compound 13], the concentration for half-maximal inhibition (IC50) in data set [1], in [2], in data set [3], in data set [4], in data set [5] and in data set [6] was above 25 µg/mL each time. In addition, the concentration for half-maximal inhibition (IC50) worked out at 4 µg/mL (≈ 17.7 µM) in data set [7] and 19.5 µg/mL (≈ 86.2 µM) in data set [8]. The “Antifungal activity against P. viticola” value in data set [10] (setting [15]) is reported as “appreciable activity”. In addition, in data set [13], the “Toxicity to mosquito larvae” value was “highest activity; also recorded: very low compared to the positive control permethrin”.

On to `Oc1cccc(/C=C/c2ccccc2)c1` [Compound 14], for which the half-maximal inhibitory concentration (IC50) in data set [1], in [2], in data set [3], in data set [4], in data set [5] and in [6] was above 25 µg/mL throughout. For the same compound, the half-inhibitory concentration (IC50) in data set [7] amounted to 19 µg/mL (≈ 96.8 µM); in data set [8], 22 µg/mL (≈ 112 µM). For the same compound, the “Toxicity to mosquito larvae” value in [13] is on record as “highest activity; also recorded: very low compared to the positive control permethrin”.

In the case of `Oc1ccc(/C=C/c2cccc(O)c2)cc1` [Compound 15, trans-3,4′-dihydroxystilbene], the IC50 in data set [1] was above 25 µg/mL; in [2], above 25 µg/mL; in data set [3], above 25 µg/mL; in data set [4], above 25 µg/mL; in data set [5], 19.5 µg/mL (≈ 91.9 µM); in data set [6], 12 µg/mL (≈ 56.5 µM). The results for the IC50 in data set [7] and in data set [8] were 4 µg/mL (≈ 18.8 µM) and above 25 µg/mL, respectively.

`Oc1cccc(CCc2ccccc2)c1` [Compound 16]: the half-maximal inhibitory concentration (IC50) in data set [1], in [2], in data set [3], in data set [4], in data set [5] and in data set [6] was above 25 µg/mL each time. Moreover, the results for the concentration for half-maximal inhibition (IC50) in [7] and in [8] were 17 µg/mL (≈ 85.7 µM) and above 25 µg/mL, respectively. Besides, the “Antifungal activity against P. viticola” value is “statistically higher activity compared to 14” in [10] (144 h of incubation) and “appreciable activity” in data set [10] (setting [15]). Moreover, the “Toxicity to mosquito larvae” value in [13] is on record as “highest activity; also recorded: very low compared to the positive control permethrin”.

Consider `COc1cccc(CCc2ccc(O)cc2)c1` [Compound 17], for which the concentration for half-maximal inhibition (IC50) in data set [1], in data set [2], in [3], in [4], in [5] and in data set [6] was above 25 µg/mL each time. The figures for the half-maximal inhibitory concentration (IC50) in [7] and in [8] were 9 µg/mL (≈ 39.4 µM) and above 25 µg/mL, respectively.

On to `COc1cc(/C=C/c2ccccc2)cc(OC)c1` [Compound 18], for which the IC50 in data set [1], in data set [2], in [3], in data set [4], in data set [5] and in data set [6] was above 25 µg/mL in each case. The half-maximal inhibitory concentration (IC50) in data set [7] and in data set [8] was above 25 µg/mL in each case. The “Toxicity to mosquito larvae” value in data set [13] is given as “highest activity; also recorded: very low compared to the positive control permethrin”.

With `COc1cc(O)cc(/C=C/c2ccccc2)c1` [Compound 19], the 50% inhibitory concentration (IC50) in [1], in [2], in [3], in data set [4], in [5] and in data set [6] was above 25 µg/mL each time. Also, the IC50 in data set [7] is 18 µg/mL (≈ 79.5 µM); in [8], 12 µg/mL (≈ 53 µM). In addition, the “Antifungal activity against P. viticola” value in [10] (setting [15]) is on record as “appreciable activity”. In addition, the “Toxicity to mosquito larvae” value in [13] is listed as “highest activity; also recorded: somewhat greater activity”.

Take `CC(C)=CCC/C(C)=C/Cc1c(O)cc(/C=C/c2ccc(O)cc2O)cc1O` [Compound 22, chlorophorin]: the IC50 in [1] is above 25 µg/mL; in data set [2], above 25 µg/mL; in [3] it was 20 µg/mL (≈ 52.6 µM); in data set [4], above 25 µg/mL; in data set [5], 15.5 µg/mL (≈ 40.7 µM); in [6], 14.5 µg/mL (≈ 38.1 µM). Besides, the half-inhibitory concentration (IC50) in [7] is 25 µg/mL (≈ 65.7 µM); in data set [8], 9 µg/mL (≈ 23.7 µM). Also, the “Antifungal activity against P. viticola” value in data set [10] (setting [15]) was “appreciable activity”. In addition, the “Growth inhibition of B. cinerea” value in data set [12] (48 h) and in data set [12] (72 h) was “very high growth inhibition values” in each case.

On to `COc1ccc(/C=C/c2cc(O)cc(O[C@@H]3O[C@H](CO)[C@@H](O)[C@H](O)[C@H]3O)c2)cc1O` [Compound 23, rhapontin, reference compound], for which the IC50 in data set [1], in data set [2], in data set [3], in [4], in data set [5] and in [6] was above 25 µg/mL in each case. The IC50 in data set [7] was 20 µg/mL (≈ 47.6 µM); in data set [8], above 25 µg/mL. In addition, the “Growth inhibition of B. cinerea” value in [12] (72 h) is “very high growth inhibition values”. Besides, the “Toxicity to mosquito larvae” value in data set [13] is “significantly lower toxicity”.

Consider `COc1cccc2c1C(=O)c1c(O)c3c(c(O)c1C2=O)C[C@@](O)(C(=O)CO)C[C@@H]3O[C@H]1C[C@H](N)[C@H](O)[C@H](C)O1` [Doxorubicin, reference compound], for which the IC50 in data set [1] is 0.8 µg/mL (≈ 1.47 µM); in [2] it was 1.45 µg/mL (≈ 2.67 µM); in [3], 1.35 µg/mL (≈ 2.48 µM); in data set [4] it was 1.3 µg/mL (≈ 2.39 µM); in data set [5] it was above 5 µg/mL; in [6], 0.9 µg/mL (≈ 1.66 µM). This compound also returned an IC50 in data set [7] of 0.24 µg/mL (≈ 0.442 µM).

`C=C1C(=O)O[C@H]2[C@H]1CC/C(C)=C/CC[C@@]1(C)O[C@@H]21` [Parthenolide, reference compound] came in with a half-inhibitory concentration (IC50) in data set [8] of 13.5 µg/mL (≈ 54.4 µM).

On to `CC1(C)C(C=C(Cl)Cl)C1C(=O)OCc1cccc(Oc2ccccc2)c1` (stereo not drawn) [permethrin, reference compound], for which, in data set [11] (6.25 μg/mosquito, positive standard), the Adult mosquito mortality came to 100%.
